Experimental data of several laboratories.
Lines come from different studies, so protocols differ.
Target: Dual specificity mitogen-activated protein kinase kinase 1 (MAP2K1, Homo sapiens, UniProt Q02750)

`CN1CC[C@H](c2c(O)cc(O)c3c(=O)cc(-c4ccccc4Cl)oc23)[C@H](O)C1` gave a remaining binding of 92% (cell-free assay; competition with immobilised ligand; 0.1 µM).
`CCCOc1ccc([C@@H]2[C@@H](C(=O)O)[C@H](c3ccc4c(c3)OCO4)CN2CC(=O)Nc2c(CC)cccc2CC)cc1` gave a remaining binding of 93% (cell-free assay; competition with immobilised ligand; 1 µM).
The remaining binding of `CC(C)(C)c1ccc(-c2nc(CBr)nn2-c2cccc(O)c2)cc1` is reported as 83% (cell-free assay; competition with immobilised ligand; 10 µM).
For `CN(C)c1ncnc(-c2ccc3nc(Nc4cc(CN5CCN(C(=O)CC(F)(F)F)CC5)ccn4)[nH]c3c2)c1Cl`, the remaining binding was 78% (cell-free assay; competition with immobilised ligand; 1 µM).
With `CNC(=O)c1cc(Oc2ccc(NC(=O)Nc3ccc(Cl)c(C(F)(F)F)c3)cc2)ccn1` the remaining binding was 99% (cell-free assay; competition with immobilised ligand; 10 µM).
`COc1ncc2cc3ccccc3nc2c1C#N` gave a remaining binding of 90% (cell-free assay; competition with immobilised ligand; 5 µM).
`CCN(CC)Cc1cc(Nc2ccnc3cc(Cl)ccc23)ccc1O` gave a remaining binding of 95% (cell-free assay; competition with immobilised ligand; 0.1 µM).
`CC(=O)N1CCC(c2ccc(C(=O)NC(=N)N)cc2C(F)(F)F)CC1` gave a remaining binding of 97% (cell-free assay; competition with immobilised ligand; 1 µM).
For `COc1cc2ncnc(Nc3ccc(F)c(Cl)c3)c2cc1OCCCN1CCOCC1`, the remaining binding was 100% (cell-free assay; competition with immobilised ligand; 0.1 µM).
`O=C(NCCCN1CCOCC1)c1ccc(Nc2ncc(Cl)c(-c3ccc(Cl)s3)n2)cc1` has a remaining binding of 63% (binding; competition with immobilised ligand; 1 µM).
`C[C@H](c1cccc(C#N)c1)n1cc(Cl)cc(C(N)=O)c1=N` gave a remaining binding of 75% (cell-free assay; competition with immobilised ligand; 1 µM).
`C[C@@H]1CN(c2ccc3ncc(-c4ccc5[nH]nc(C6CC6)c5c4)n3n2)C[C@H](C)O1` has a remaining binding of 80% (binding; competition with immobilised ligand; 50 nM).
For `C[C@H]1CCN(c2nccc(-c3cnn4ncccc34)n2)C1`, the remaining binding was 66% (binding; competition with immobilised ligand; 1 µM).
`CCN1CCN(Cc2ccc(C(=O)Nc3ccc(C)c(Oc4ccc5c(c4)CC(=O)N5)c3)cc2C(F)(F)F)CC1` has a remaining binding of 100% (binding; competition with immobilised ligand; 1 µM).
The remaining binding of `CNC(=O)[C@@H]1CC[C@@H](n2c(-c3ccc4cnccc4c3)nc3ccc(C(=O)NCc4cccc(C(N)=O)c4)cc32)C1` is reported as 100% (binding; competition with immobilised ligand; 1 µM).
For `CCN(CC)CCNC(=O)c1c(C)[nH]c(/C=C2\C(=O)Nc3ccc(F)cc32)c1C`, the remaining binding was 51% (cell-free assay; competition with immobilised ligand; 0.1 µM).
`Cc1cnn2ncc(-c3ccnc(N(C)C)n3)c2c1` has a remaining binding of 82% (binding; 1 µM).
With `COc1cnc(Nc2cccc(S(N)(=O)=O)c2)nc1N1CCN(c2ccccc2)CC1` the remaining binding was 90% (binding; competition with immobilised ligand; 1 µM).
The remaining binding of `O=C(N1CCS(=O)(=O)CC1)N1C[C@H](c2ccc(OC(F)(F)F)cc2)C[C@H](c2nc(C3CC3)no2)C1` is reported as 91% (cell-free assay; competition with immobilised ligand; 1 µM).
`Cc1ccc(NC(=O)c2ccc(CN3CCN(C)CC3)cc2)cc1Nc1nccc(-c2cccnc2)n1` gave a remaining binding of 95% (cell-free assay; competition with immobilised ligand; 0.1 µM).
`O=C(NCCCN1CCOCC1)c1ccc(Nc2nccc(-c3cc4ccccc4s3)n2)cc1` has a remaining binding of 75% (binding; competition with immobilised ligand; 1 µM).
With `CS(=O)(=O)CCNCc1ccc(-c2ccc3ncnc(Nc4ccc(OCc5cccc(F)c5)c(Cl)c4)c3c2)o1` the remaining binding was 87% (cell-free assay; competition with immobilised ligand; 10 µM).
The remaining binding of `Cc1cnc(Nc2ccc(C(=O)N3CCC(N4CCCC4)CC3)cc2)nc1-c1cc2ccccc2s1` is reported as 25% (binding; competition with immobilised ligand; 1 µM).
`O=C(Nc1c[nH]nc1C(=O)NC1CCNCC1)c1cc(F)cc(F)c1` has a remaining binding of 80% (binding; competition with immobilised ligand; 1 µM).
The remaining binding of `CN(CCCC(F)(F)F)c1nccc(-c2cnn3ncccc23)n1` is reported as 99% (binding; competition with immobilised ligand; 1 µM).
`COc1ccc2cc(OCC3(C(=O)O)CN(C(=O)c4ccc(F)cc4)C3)ccc2c1` gave a remaining binding of 100% (cell-free assay; competition with immobilised ligand; 1 µM).
`CN(c1nccc(-c2cnn3ncccc23)n1)C1CC1` gave a remaining binding of 100% (binding; 1 µM).
`Cc1c(-c2ccccc2)oc2c(C(=O)OCCN3CCCCC3)cccc2c1=O` gave a remaining binding of 95% (cell-free assay; competition with immobilised ligand; 10 µM).
For `CC1=C(C#N)C(c2ccc3c(c2)c(NC(=O)c2ccccc2C)nn3C)C(C#N)=C(C)N1`, the remaining binding was 87% (cell-free assay; competition with immobilised ligand; 1 µM).
The remaining binding of `c1cncc(-c2cccc(Nc3nccc(NC4CCCCC4)n3)c2)c1` is reported as 79% (binding; competition with immobilised ligand; 10 µM).
With `F[C@@H]1CCN(c2nccc(-c3cnn4ncccc34)n2)C1` the remaining binding was 89% (binding; 1 µM).
With `COc1ccc2c(c1)O[C@@H](c1ccc(OC)c(OC)c1)C[C@H]2NC(=O)C1(c2ccc3c(c2)OC(F)(F)O3)CC1` the remaining binding was 86% (cell-free assay; competition with immobilised ligand; 1 µM).
